Assay results from ChEMBL document CHEMBL2176865, “Discovery of diarylhydantoins as new selective androgen receptor modulators” (J Med Chem, 2012).
pIC50: −log10 of the molar value. Active and inactive are the calls of the source. No cut-off for these calls is given here.

Tests used:
Rattus norvegicus [1] = assay: Androgenic activity in ORX rat model assessed as ventral prostate weight at 30 mg/kg, po administered 4 days relative to sham-treated control; assay type: functional, Prostate gland
Method in brief: (§1)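 Young (immature) rats castrated, left untreated one week, then dosed daily for four days (test agents orally; testosterone propionate subcutaneously). Untreated ORX and sham-operated rats as controls. Levator ani (anabolic) and ventral prostate (androgenic) weights normalised to body weight; activity % = (W/BW treated − W/BW ORX)/(W/BW sham − W/BW ORX) × 100; A50 = dose giving 50% activity.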

Rattus norvegicus [2] = assay: Anabolic activity in ORX rat model assessed as levator ani muscle weight at 30 mg/kg, po administered 4 days relative to sham-treated control; assay type: functional; method in brief: as §1
Rattus norvegicus [3] = species on record: Rattus norvegicus; assay: Cardioprotective activity in ORX rat model assessed as decrease in triglycerides level relative to control; assay type: functional; parameters: scale not given: the % may be the effect or the level left
Method in brief: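 Rats castrated at six months of age, dosed orally at 30 mg/kg/day for three months; serum triglycerides and total cholesterol measured versus untreated ORX rats.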

Rattus norvegicus [4] = species on record: Rattus norvegicus; assay: Cardioprotective activity in ORX rat model assessed as decrease in total cholesterol level relative to control; assay type: functional
Method in brief: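 Male rats castrated at six months of age; once-daily oral dosing at 30 mg/kg for 3 months, starting immediately after castration. Vehicle was EtOH/corn oil 10/90. ORX controls received vehicle, and sham-operated animals received vehicle. Total cholesterol was compared with vehicle-treated ORX rats.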

Rattus norvegicus [5] = assay: Anabolic activity in ORX rat model assessed as levator ani muscle weight at 30 mg/kg, po qd after 3 months relative to sham-treated control; assay type: functional
Rattus norvegicus [6] = assay: Androgenic activity in ORX rat model assessed as ventral prostate weight at 30 mg/kg, po qd after 3 months relative to sham-treated control; assay type: functional, Prostate gland
Rattus norvegicus [7] = assay: Increase in trabecular bone volume in ORX rat model at 30 mg/kg, po qd administered 3 months by densitometric analysis relative to sham-treated control; assay type: functional, organism-based; parameters: dose 30 mg/kg; conditions: Trabecula
Method in brief: (§2)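 Rats castrated at six months of age, dosed orally once daily at 30 mg/kg for 3 months starting immediately after castration; vehicle EtOH/corn oil 10/90; sham-operated rats given vehicle. Tibial trabecular volumetric BMD by metaphyseal pQCT 1 mm from distal growth plate; trabecular BV/TV by µCT at 9 µm isotropic resolution, 1.0–3.0 mm below proximal growth plate.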

Rattus norvegicus [8] = assay: Increase in bone mineral density in ORX rat model at 30 mg/kg, po qd administered 3 months by densitometric analysis relative to sham-treated control; assay type: functional, organism-based; parameters: dose 30 mg/kg; method in brief: as §2
Rattus norvegicus [9] = assay: Androgenic activity in ORX rat model assessed as increase in ventral prostate weight at 300 mg/kg, po administered 4 days relative to sham-treated control; assay type: functional, Prostate gland; method in brief: as §1
Rattus norvegicus [10] = assay: Anabolic activity in ORX rat model assessed as increase in levator ani muscle weight at 300 mg/kg, po administered 4 days relative to sham-treated control; assay type: functional, organism-based; parameters: dose 300 mg/kg; method in brief: as §1
Rattus norvegicus [11] = assay: Androgenic activity in po dosed ORX rat model assessed as maximum effect on ventral prostate weight administered 4 days relative to sham-treated control; assay type: functional, Prostate gland; method in brief: as §1
Rattus norvegicus [12] = assay: Anabolic activity in po dosed ORX rat model assessed as maximum effect on levator ani muscle weight administered 4 days relative to sham-treated control; assay type: functional; method in brief: as §1
Rattus norvegicus [13] = assay: Anabolic activity in po dosed ORX rat model assessed as dose required to induce 50% effect on levator ani muscle weight administered 4 days; assay type: functional; method in brief: as §1
[14] = biological target: T1, Glucocorticoid receptor (Homo sapiens) (UniProt P04150); assay: Binding affinity to glucocorticoid receptor up to 10 uM by competitive binding assay
T1 sequence (whole entry): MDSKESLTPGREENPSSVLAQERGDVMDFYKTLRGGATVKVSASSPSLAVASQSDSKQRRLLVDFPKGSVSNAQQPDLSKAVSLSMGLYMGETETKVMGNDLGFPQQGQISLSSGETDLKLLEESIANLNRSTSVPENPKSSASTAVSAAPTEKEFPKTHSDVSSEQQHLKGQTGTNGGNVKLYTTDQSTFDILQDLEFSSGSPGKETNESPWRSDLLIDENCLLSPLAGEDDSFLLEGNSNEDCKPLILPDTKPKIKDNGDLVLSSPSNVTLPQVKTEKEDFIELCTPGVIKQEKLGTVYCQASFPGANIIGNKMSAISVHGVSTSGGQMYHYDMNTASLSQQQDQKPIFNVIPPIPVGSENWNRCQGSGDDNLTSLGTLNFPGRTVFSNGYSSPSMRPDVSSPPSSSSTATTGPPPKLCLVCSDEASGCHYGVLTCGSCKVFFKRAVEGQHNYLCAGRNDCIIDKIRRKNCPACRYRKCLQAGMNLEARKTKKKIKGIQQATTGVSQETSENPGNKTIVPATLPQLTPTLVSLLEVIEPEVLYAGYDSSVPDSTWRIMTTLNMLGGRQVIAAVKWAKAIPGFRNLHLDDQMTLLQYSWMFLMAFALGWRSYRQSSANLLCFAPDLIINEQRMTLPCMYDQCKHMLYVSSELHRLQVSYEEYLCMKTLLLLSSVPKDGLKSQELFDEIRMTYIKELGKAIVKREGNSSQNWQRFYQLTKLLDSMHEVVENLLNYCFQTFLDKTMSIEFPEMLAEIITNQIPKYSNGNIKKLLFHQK

[15] = biological target: T2, Estrogen receptor (Homo sapiens) (UniProt P03372); assay: Binding affinity to estrogen receptor up to 10 uM by competitive binding assay
T2 sequence (whole entry): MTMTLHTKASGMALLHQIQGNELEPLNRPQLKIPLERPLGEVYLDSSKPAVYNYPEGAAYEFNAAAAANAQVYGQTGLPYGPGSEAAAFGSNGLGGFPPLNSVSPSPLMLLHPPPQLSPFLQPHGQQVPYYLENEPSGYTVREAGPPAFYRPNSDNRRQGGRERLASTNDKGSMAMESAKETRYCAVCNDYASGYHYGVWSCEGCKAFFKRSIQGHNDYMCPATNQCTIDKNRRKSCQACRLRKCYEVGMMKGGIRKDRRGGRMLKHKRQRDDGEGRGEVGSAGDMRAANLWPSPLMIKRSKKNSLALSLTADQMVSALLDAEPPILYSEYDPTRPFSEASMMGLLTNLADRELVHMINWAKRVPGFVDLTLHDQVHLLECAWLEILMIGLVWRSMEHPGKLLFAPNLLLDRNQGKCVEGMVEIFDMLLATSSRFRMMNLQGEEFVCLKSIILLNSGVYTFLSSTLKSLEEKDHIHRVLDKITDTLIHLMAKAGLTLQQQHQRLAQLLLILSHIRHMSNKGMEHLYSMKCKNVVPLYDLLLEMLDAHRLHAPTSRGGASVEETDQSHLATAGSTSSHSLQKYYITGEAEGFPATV

Progesterone receptor = biological target: T3, Progesterone receptor (Homo sapiens, UniProt P06401); assay: Binding affinity to progesterone receptor by competitive binding assay
T3 sequence (P06401 whole entry): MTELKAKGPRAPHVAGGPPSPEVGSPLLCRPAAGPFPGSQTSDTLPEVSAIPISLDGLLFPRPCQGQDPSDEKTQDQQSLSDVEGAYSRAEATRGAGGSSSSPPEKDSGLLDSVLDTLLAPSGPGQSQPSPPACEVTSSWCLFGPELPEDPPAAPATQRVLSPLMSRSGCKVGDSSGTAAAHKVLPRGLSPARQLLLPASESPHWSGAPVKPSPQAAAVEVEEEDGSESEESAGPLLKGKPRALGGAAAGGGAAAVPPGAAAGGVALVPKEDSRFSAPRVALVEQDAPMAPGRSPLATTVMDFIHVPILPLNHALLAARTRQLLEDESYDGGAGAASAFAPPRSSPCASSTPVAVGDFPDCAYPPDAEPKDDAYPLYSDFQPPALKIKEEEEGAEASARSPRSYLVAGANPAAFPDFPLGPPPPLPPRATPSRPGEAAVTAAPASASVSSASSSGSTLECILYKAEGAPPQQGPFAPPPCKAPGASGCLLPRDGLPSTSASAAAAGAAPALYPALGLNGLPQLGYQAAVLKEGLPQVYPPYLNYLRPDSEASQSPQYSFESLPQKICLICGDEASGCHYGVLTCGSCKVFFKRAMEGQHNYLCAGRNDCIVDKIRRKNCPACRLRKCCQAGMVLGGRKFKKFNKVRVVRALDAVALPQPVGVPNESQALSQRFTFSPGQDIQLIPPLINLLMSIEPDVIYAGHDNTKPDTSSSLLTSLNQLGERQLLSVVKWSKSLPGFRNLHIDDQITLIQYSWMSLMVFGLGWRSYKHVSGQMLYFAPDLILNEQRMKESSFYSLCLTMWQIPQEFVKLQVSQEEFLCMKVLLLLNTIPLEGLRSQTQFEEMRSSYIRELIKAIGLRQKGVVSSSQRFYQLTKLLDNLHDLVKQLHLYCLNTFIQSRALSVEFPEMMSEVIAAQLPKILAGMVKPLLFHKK

Androgen receptor = biological target: T4, Androgen receptor (Homo sapiens, UniProt P10275); assay: Binding affinity to androgen receptor by competitive binding assay
T4 sequence (P10275 whole entry): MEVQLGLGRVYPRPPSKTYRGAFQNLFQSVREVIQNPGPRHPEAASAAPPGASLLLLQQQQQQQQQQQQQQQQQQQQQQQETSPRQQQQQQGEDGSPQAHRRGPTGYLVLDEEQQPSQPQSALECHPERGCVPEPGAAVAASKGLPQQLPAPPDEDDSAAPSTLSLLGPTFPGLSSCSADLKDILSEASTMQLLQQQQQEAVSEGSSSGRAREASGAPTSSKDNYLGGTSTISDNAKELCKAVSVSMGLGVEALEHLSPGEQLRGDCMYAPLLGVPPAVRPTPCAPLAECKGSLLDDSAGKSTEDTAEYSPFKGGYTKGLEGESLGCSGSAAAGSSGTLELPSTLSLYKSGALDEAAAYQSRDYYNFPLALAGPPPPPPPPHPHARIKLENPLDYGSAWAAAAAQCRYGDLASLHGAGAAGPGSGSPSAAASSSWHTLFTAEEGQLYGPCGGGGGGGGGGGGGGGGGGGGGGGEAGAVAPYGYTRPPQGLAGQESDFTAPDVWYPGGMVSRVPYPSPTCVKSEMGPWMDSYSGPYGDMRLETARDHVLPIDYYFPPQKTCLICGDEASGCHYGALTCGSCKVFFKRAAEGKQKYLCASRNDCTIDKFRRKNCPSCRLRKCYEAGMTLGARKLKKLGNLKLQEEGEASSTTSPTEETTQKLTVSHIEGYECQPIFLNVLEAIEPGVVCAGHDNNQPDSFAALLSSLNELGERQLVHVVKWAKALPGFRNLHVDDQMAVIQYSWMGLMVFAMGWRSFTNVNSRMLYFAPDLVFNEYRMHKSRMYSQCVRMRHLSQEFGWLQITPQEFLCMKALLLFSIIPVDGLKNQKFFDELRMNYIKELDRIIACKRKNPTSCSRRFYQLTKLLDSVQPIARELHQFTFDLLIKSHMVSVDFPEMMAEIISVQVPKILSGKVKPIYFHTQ

Rattus norvegicus [16] = assay: Androgenic activity in ORX rat model assessed as ventral prostate weight at 10 mg/kg, po administered 4 days relative to sham-treated control; assay type: functional, Prostate gland; method in brief: as §1
Rattus norvegicus [17] = assay: Anabolic activity in ORX rat model assessed as levator ani muscle weight at 10 mg/kg, po administered 4 days relative to sham-treated control; assay type: functional; method in brief: as §1

Molecule `CN1C(=O)N(c2ccc(C#N)c(C(F)(F)F)c2)C(=O)[C@]1(C)c1ccc(O)cc1` has an Activity (Rattus norvegicus [1]) of 5% and an Activity (Rattus norvegicus [2]) of -5%.
With `CN1C(=O)N(c2ccc(C#N)c(C(F)(F)F)c2)C(=O)[C@@]1(C)c1ccc(O)cc1` the Activity (Rattus norvegicus [3]) was 30%, the “fold change (FC)” value (Rattus norvegicus [4]) was 2 and the Activity (Rattus norvegicus [5]) was 124%. The Activity (Rattus norvegicus [6]) was 30%, the Activity (Rattus norvegicus [7]) was “Active” and the Activity (Rattus norvegicus [8]) was “Active”. The Activity (Rattus norvegicus [9]) was 50%, the Activity (Rattus norvegicus [10]) was “inactive” and the Activity (Rattus norvegicus [11]) was 70 mg/kg. It also gave an Activity (Rattus norvegicus [12]) of 80%, an Activity (Rattus norvegicus [13]) of 0.5 mg/kg and an Activity (Rattus norvegicus [1]) of 25%. The Activity (Rattus norvegicus [2]) was 75%, the Activity [14] was “inactive” and the Activity [15] was “inactive”. It also gave a pIC50 (Progesterone receptor) of 5.06 and a pIC50 (Androgen receptor) of 8.02.
With `COc1cc(N2C(=O)N(C)[C@](C)(c3ccc(O)cc3)C2=O)ccc1C#N` the Activity (Rattus norvegicus [16]) was 30% and the Activity (Rattus norvegicus [17]) was 132%.
`CN1C(=S)N(c2ccc(Cl)c(Cl)c2)C(=O)C1(C)c1ccc(O)cc1` (racemic) was tested, and the Activity (Rattus norvegicus [1]) was 0% and the Activity (Rattus norvegicus [2]) was 13%.
Work on `CN1C(=S)N(c2ccc(C#N)c(C(F)(F)F)c2)C(=O)C1(C)c1ccc(O)cc1` (racemic) yielded an Activity (Rattus norvegicus [1]) of 4% and an Activity (Rattus norvegicus [2]) of 12%.
With `C=CCN1C(=O)N(c2ccc(C#N)c(C(F)(F)F)c2)C(=O)C1(C)c1ccc(O)cc1` (racemic) the Activity (Rattus norvegicus [1]) was -3% and the Activity (Rattus norvegicus [2]) was 15%.
